M5 PAM = potentiates acetylcholine response at human M5 receptor | P08912 | CHO-K1 hM5, Fluo-8 calcium, ACh EC20 PAM; 0% = ACh EC20, 100% = ACh EC100 | activation, % at 3 µM | 360,000 tested, 0.3% active | AID 624038;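 active = activation above the run cutoff, the mean activation of all test compounds plus 3 SD, cut at about 18% in these data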
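Assay system: CHO-K1 hM5 cells / Incubation: Fluo-8 loading 80 min at 37 °C plus 30 min room temperature / Technique: Fluo-8 calcium dye fluorescence, kinetic read / Repeats: single replicate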
M5 antag = antagonists of human muscarinic M5 receptor (CHRM5); inhibition, % at 3 µM; CHO-hM5 cells, Fluo-8 calcium fluorescence, ACh EC80; 360,000 tested, 0.59% active; P08912;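 active = inhibition above a per-plate cutoff, the mean of that plate's test compounds plus 3 SD, cut at about 27% in these data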;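 note: 0% = acetylcholine EC80 with DMSO and 100% = DMSO without agonist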
CHRM4 antagonist = blocks acetylcholine activation of human M4 receptor | AID 624125 | P08173 | 360,000 tested, 0.73% active | CHO-hM4 cells, ACh EC80, Fluo-8 calcium fluorescence | inhibition, % at 3 µM;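 active = inhibition above its plate's cutoff, the mean inhibition of sample wells plus 3 SD, cut at about 27% in these data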;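 note: 0% = acetylcholine EC80 with DMSO and 100% = DMSO without agonist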
Target sequence (P08173 whole entry, looked up): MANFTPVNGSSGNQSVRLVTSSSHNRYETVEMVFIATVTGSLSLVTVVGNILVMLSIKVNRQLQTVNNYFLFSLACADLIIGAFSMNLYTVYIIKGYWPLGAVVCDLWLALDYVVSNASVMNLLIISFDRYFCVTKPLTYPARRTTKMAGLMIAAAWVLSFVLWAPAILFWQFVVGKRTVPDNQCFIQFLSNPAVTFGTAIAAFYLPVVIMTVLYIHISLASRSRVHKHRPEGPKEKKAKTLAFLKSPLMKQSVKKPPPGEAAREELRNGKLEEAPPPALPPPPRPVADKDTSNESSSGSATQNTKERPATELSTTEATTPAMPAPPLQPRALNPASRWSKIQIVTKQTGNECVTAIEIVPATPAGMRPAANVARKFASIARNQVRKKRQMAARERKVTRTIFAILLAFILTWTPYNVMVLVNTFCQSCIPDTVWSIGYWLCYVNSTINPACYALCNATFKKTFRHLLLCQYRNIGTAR
CHRM4 PAM = positive allosteric modulators of human muscarinic M4 receptor | P08173 | CHO-K1 hM4/Gqi5, Fluo-8 calcium fluorescence, ACh EC20; 0% = ACh EC20, 100% = maximal ACh | activation, % at 3 µM | 360,000 tested, 0.4% active;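 active = activation above its plate's cutoff, the mean activation of sample wells plus 3 SD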
M4 ag = agonists of human muscarinic M4 receptor (CHRM4); P08173; CHO-K1 hM4/Gqi5, Fluo-8 calcium fluorescence; vehicle 0%, full acetylcholine response 100%; activation, % at 3 µM; 360,000 tested, 0.14% active;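 active = activation above the run mean over all test wells plus 3 SD, cut at about 32% in these data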;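 note: peak over basal fluorescence ratio per well then scaled between controls; 0% = DMSO wells and 100% = acetylcholine at EC100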
CHRM5 agonist = agonists of human muscarinic M5 receptor (CHRM5); CHO-K1 hM5 cells, Fluo-8 calcium fluorescence; 0% DMSO wells, 100% maximal acetylcholine response; P08912; 360,000 tested, 0.19% active; AID 624037; activation, % at 3 µM;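 active = activation above the run's mean over test compounds plus 3 SD, cut at about 23% in these data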;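 note: signal is peak over basal fluorescence ratio across the kinetic read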
Starred values were filed as active, the others as inactive. A selection: hits, their analogues and other compounds. The true share with any hit is near 1.8%.

SMILES	M5 PAM	M5 antag	CHRM4 antagonist	CHRM4 PAM	M4 ag	CHRM5 agonist
C=CC[C@H](CC(=O)NCCO)C(=O)N[C@@H](COC(=O)[C@@H](CC=C)Cc1ccc(F)cc1)Cc1ccccc1	-12	14	2	-5	8	1
COC(=O)c1ccccc1S(=O)(=O)N1CCC(C(=O)NCc2ccco2)CC1	11	1	-4	23*	1	0
CCCSc1ccc(-c2nn(-c3ccccc3)cc2/C=C(/C#N)C(=O)N2CCOCC2)cc1	44*	24	-8	11	0	0
CC(=O)Nc1ccc(NC(=O)C(C)Sc2n[nH]c(-c3ccc(C)cc3)n2)cc1 (configuration not stated)	-6	5	-6	5	2	4
COc1ccc(-c2cc(C(=O)N/N=C(\C)c3cccnc3)c3cc(C)ccc3n2)cc1OC	13	-11	-8	7	6	-4
O=C(Nc1ccc2c(c1)OCCO2)C(c1ccnc2ccccc12)N1CCN(c2ccc(C(F)(F)F)cn2)CC1 (configuration not stated)	15	8	0	-2	3	14
COCCN1Cc2cccc(C(=O)Nc3ccc(S(=O)(=O)N4CCCCC4)cc3)c2C1=O	25*	-1	-16	5	1	1
CC(=O)Nc1ccc(NC(=O)CSc2nnnn2-c2ccc(F)cc2)cc1	-4	17	-27	4	1	0
COc1cc(/C=C(\C#N)c2nc3ccccc3o2)ccc1O	-24	46*	20	-23	30	53*
O=C1CSC(c2ccccc2F)N1c1ccccc1F (configuration not stated)	-2	5	8	5	0	-5
O=c1cnnc(SCc2ccc([N+](=O)[O-])cc2)[nH]1	5	-19	-1	-5	1	3
CCCNC(=O)c1ccc(CN2CCOCC2)cc1	-2	-13	-3	-6	1	-1
CCCS(=O)(=O)NC(=O)C1(C)CCN(C(=O)c2cccc(C)c2C)C1 (configuration not stated)	-1	-6	-11	19*	1	0
Cc1cc(NC(=O)CSCC(=O)Nc2ccc(Cl)c(C(F)(F)F)c2)no1	-8	10	-5	0	4	2
CC(C)CC(N)c1csc(Nc2ccc(C(=O)NCCCO)cn2)n1 (configuration not stated)	0	2	-27	7	2	3
COc1ccc(C(=O)NNC(=S)NC(=O)C(C)(C)C)cc1	-19	12	8	-30	88*	27*
COc1cc(-c2nc3ccccn3c2/N=C/c2ccccc2)ccc1O	-12	3	7	-2	0	51*
O=C(O)c1ccccc1C(=O)c1ccc2oc(=O)[nH]c2c1	3	-6	-25	8	0	2
CCCc1cc(=O)[nH]c(SCC(=O)N(C)CC(=O)Nc2ccc(C)cc2)n1	23*	-4	-17	26*	1	-3
COc1ncnc2c1ncn2CCCN1CCN(Cc2ccc(C)cc2)CC1	3	3	-2	-5	0	-3
Cc1cc(NC(=O)c2cccnc2)ccc1NC(=O)c1cc2ccccc2o1	-15	-1	-15	-9	33*	6
COc1ccc(N(Cc2nnc3n2CCCCC3)C(=O)Nc2ccccc2)cc1	3	6	2	1	1	2
O=C(CNC1CCCCC1)Nc1cccc([N+](=O)[O-])c1	3	5	0	0	1	0
CCCN(CCC)Cc1c(C(=O)N/N=C/c2ccco2)nnn1-c1nonc1N	-8	27*	0	3	1	-4
CC(=O)Nc1ccc(Nc2ccccc2)cc1	3	-2	-4	15	2	1
SMILES	M5 PAM	M5 antag	CHRM4 antagonist	CHRM4 PAM	M4 ag	CHRM5 agonist
COc1cccc(S(=O)(=O)Nc2cccc(C(=O)N3CCOCC3)c2)c1	-17	-3	36*	-17	1	-5
CNS(=O)(=O)c1cc(NC(=O)CCNC(=O)c2ccco2)ccc1C	1	27*	-3	4	0	-3
COc1cccc(OCc2cc(C(=O)N3CCN(C(C)=O)CC3)no2)c1	7	2	-8	1	2	1
Cc1cc(F)ccc1S(=O)(=O)Nc1ccccc1C(=O)NCc1cccnc1	2	9	1	6	2	-3
COC(=O)c1ccc(CN2CCC(CO)(Cc3cccc(OC)c3)CC2)cc1	-12	5	18	-19	3	-10
Cc1cc(C)c(C#N)c(SCC(=O)c2cccs2)n1	-7	7	37*	75*	5	-6
CCN(CC)C(=O)N1CCN(c2c([N+](=O)[O-])c(=O)oc3ccccc23)CC1	-1	1	1	7	1	11
Cc1c(C(=O)NCc2ccc([N+](=O)[O-])cc2)sc(=O)n1Cc1ccc2c(c1)OCO2	-13	8	5	-10	21	25*
Cc1ccc(S(=O)(=O)N(C)C)cc1NC(=O)CCCNC(=O)c1ccc(Cl)cc1	-1	-1	-10	-2	2	-1
O=C(O)CCc1nc2cc(C(F)(F)F)ccc2n(Cc2ccccc2)c1=O	-5	14	9	-7	0	-2
C=CCN(c1ccccc1)S(=O)(=O)c1ccc(Cl)c(C(=O)OCC(=O)c2[nH]c(C)c(C(C)=O)c2C)c1	-19	17	27*	-30	6	-3
COc1ccc(Cl)cc1NS(=O)(=O)c1cccc(C(=O)NC2CCN(Cc3ccccc3)CC2)c1	-5	19	32*	-14	8	0
COc1ccc(N2CCN(C(=O)CN3CCN(C(c4ccccc4)c4ccccc4)CC3)CC2)cc1	-13	4	28*	-15	0	-9
COc1ccccc1C(=O)COC(=O)c1cc([N+](=O)[O-])ccc1N1CCOCC1	-7	10	-13	1	4	-4
CC(C)C[C@H](CO)N(Cc1ccccc1)S(=O)(=O)N(Cc1ccccc1)[C@@H](CO)CC(C)C	-19	13	34*	-11	11	4
COc1ccc(C=C(C(C)=O)C(=O)c2ccccc2)cc1	-1	8	13	-3	1	-6

High-throughput results as filed in PubChem BioAssay.
